Data on one compound can be found in ChEMBL document CHEMBL3259640 (J Med Chem, 2014).

Data set [1] can be described thus: AUC in Sprague-Dawley rat at 2 mg/kg, iv compound formulated with 5% DMSO, 10% cremophor and 85% water by LC-MS/MS analysis. Format: ADME, organism-based. Also noted: dose 2 mg/kg, route intravenous. Conditions: plasma.
For data set [2], the target named is Receptor-type tyrosine-protein kinase FLT3 (Homo sapiens, UniProt P36888). In words: Inhibition of FLT3 (unknown origin) assessed as [33P] incorporation in substrate by TopCount microplate scintillation counting analysis.
In data set [3] the test system is HeLa. In words: Induction of apoptosis in human HeLa cells assessed as reduction in Bcl-2 protein expression at 1 uM after 24 to 48 hrs by western blot analysis. Type of data set: functional, cell-based. In a few lines: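 HeLa cells given 1.0 μM compound, DMSO, or paclitaxel 100 nM for 24 and 48 h. Lysates made in SDS sample buffer, run on SDS-PAGE and transferred to PVDF. Blots probed for cleaved caspase-3, cleaved PARP, Bcl-2, Mcl-1 and XIAP, with actin as loading control, and detected by HRP-linked ECL.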

The nature of data set [4]: Clearance in Sprague-Dawley rat at 2 mg/kg, iv compound formulated with 5% DMSO, 10% cremophor and 85% water by LC-MS/MS analysis. The conditions noted are these: in vivo. Format: ADME, organism-based. More on the design: dose 2 mg/kg, route intravenous.
The nature of data set [5]: Volume of distribution in Sprague-Dawley rat at 2 mg/kg, iv compound formulated with 5% DMSO, 10% cremophor and 85% water by LC-MS/MS analysis. Format: ADME, organism-based. Also noted: dose 2 mg/kg, route intravenous. Conditions: in vivo. In a few lines:
(§1)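 Male Sprague–Dawley rats, n = 3. Blood drawn by preimplanted catheter over 24 h; plasma separated at 4 °C and deproteinated with acetonitrile. Drug measured by LC–MS/MS; parameters obtained by noncompartmental analysis.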

The target of data set [6] is Vascular endothelial growth factor receptor 2 (Homo sapiens, UniProt P35968). In words: Inhibition of VEGFR2 (unknown origin) assessed as [33P] incorporation in substrate by TopCount microplate scintillation counting analysis.
Chain of Vascular endothelial growth factor receptor 2 (P35968 whole entry): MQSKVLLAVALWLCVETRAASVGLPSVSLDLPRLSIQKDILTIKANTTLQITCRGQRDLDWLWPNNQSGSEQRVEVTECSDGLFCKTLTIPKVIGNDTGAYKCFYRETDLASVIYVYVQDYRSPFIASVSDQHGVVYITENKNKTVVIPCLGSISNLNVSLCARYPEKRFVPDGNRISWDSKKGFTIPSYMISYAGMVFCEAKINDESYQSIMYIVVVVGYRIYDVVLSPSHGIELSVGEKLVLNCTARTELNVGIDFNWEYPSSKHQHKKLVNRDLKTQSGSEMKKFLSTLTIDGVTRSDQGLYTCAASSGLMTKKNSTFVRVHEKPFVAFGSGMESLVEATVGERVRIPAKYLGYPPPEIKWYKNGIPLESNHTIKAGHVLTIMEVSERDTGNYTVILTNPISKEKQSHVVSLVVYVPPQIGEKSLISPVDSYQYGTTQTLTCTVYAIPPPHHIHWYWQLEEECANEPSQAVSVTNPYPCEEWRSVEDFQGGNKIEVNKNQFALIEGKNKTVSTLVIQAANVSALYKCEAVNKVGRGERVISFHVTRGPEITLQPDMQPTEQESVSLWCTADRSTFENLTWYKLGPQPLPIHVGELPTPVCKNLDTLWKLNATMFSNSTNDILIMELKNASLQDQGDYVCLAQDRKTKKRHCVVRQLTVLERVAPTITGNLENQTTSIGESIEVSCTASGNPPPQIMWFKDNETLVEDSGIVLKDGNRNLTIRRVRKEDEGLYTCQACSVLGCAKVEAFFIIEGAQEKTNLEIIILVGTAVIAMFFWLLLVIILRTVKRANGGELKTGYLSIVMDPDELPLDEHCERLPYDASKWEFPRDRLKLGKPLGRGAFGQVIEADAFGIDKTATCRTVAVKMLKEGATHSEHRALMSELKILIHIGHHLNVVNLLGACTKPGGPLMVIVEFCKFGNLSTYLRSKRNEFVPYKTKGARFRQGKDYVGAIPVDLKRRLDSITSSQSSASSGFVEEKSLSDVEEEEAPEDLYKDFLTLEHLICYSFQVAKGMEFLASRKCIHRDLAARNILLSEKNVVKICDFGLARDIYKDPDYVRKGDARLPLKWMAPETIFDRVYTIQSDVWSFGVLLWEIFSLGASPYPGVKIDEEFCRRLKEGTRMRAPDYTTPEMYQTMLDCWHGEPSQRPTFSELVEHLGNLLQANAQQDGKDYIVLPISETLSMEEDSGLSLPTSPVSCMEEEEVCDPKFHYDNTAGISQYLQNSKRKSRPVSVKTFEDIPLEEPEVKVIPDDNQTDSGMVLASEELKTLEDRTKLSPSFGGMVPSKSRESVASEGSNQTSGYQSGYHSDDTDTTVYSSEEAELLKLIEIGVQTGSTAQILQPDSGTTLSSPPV
In data set [7] the test system is U-937. In words: Growth inhibition of human U937 cells. Type of data set: functional.
The test system of data set [8] is MDA-MB-468. In words: Induction of mitotic abnormalities in human MDA-MB-468 cells assessed as proportion of cells displaying multipolar spindles at 10 nM after 48 hrs by immunofluorescent staining based microscopy (reference value: […]). Type of data set: functional.
Data set [9] is described as follows: Oral bioavailability in Sprague-Dawley rat at 20 mg/kg compound formulated with 5% DMSO, 10% cremophor and 85% water by LC-MS/MS analysis. Type of data set: ADME, organism-based. The conditions noted are these: in vivo.
The subject of data set [10] is Mus musculus. In words: Toxicity in BALB/c nu/nu mouse xenografted with human MDA-MB-231 cells assessed as body weight loss at 20 mg/kg, iv qd for 28 days. Format: organism-based. Also noted: dose 20 mg/kg, route intravenous. The conditions noted are these: in vivo, 672 h. In outline:
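Female BALB/c nu/nu mice, 5–8 weeks old, implanted subcutaneously in the right flank with 1 × 10⁷ MDA-MB-231 cells in matrigel. Treatment began at about 100 mm³ tumor volume; 5 mice per group. Dosing for 28 days: IV 20 mg/kg once daily or PO 150 mg/kg twice daily, in 5% DMSO/10% Cremophor in H₂O; vehicle controls included. Body weight and tumor size (caliper) recorded every 2 days.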

Data set [11] concerns the target Serine/threonine-protein kinase Chk2 (Homo sapiens, UniProt O96017). In words: Inhibition of CHK2 (unknown origin) assessed as [33P] incorporation in substrate by TopCount microplate scintillation counting analysis.
Data set [12] addresses Mast/stem cell growth factor receptor Kit (Homo sapiens, UniProt P10721). In words: Inhibition of Kit (unknown origin) assessed as [33P] incorporation in substrate by TopCount microplate scintillation counting analysis.
Data set [13] concerns the target Platelet-derived growth factor receptor beta (Homo sapiens, UniProt P09619). In words: Inhibition of PDGFR-beta (unknown origin) assessed as [33P] incorporation in substrate by TopCount microplate scintillation counting analysis.
Data set [14] is described as follows: Oral bioavailability in Sprague-Dawley rat at 20 mg/kg compound formulated with 1% methylcellulose in water by LC-MS/MS analysis. Type of data set: ADME, organism-based. The conditions noted are these: in vivo. In a few lines:
as §1

Data set [15] has as its system MDA-MB-231. In words: Antitumor activity against human MDA-MB-231 cells xenografted in BALB/c nu/nu mouse assessed as tumor volume at 150 mg/kg, po bid for 28 days administered via gavage relative to control. Format: functional. In a few lines:
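Female BALB/c nu/nu mice, 5–8 weeks old, implanted subcutaneously in the right flank with 1 × 10⁷ MDA-MB-231 cells in matrigel. Dosing began at about 100 mm³ mean tumour volume; 5 mice/group. Arms: vehicle (5% DMSO, 10% Cremophor in water) IV once daily, 20 mg/kg IV once daily, or 150 mg/kg PO twice daily, for 28 days. Caliper volumes and body weight every 2 days; T/C on day 28.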

Data set [16] concerns the target T1, Kinetochore protein NDC80 homolog (Homo sapiens) (UniProt O14777).
T1 sequence (whole entry): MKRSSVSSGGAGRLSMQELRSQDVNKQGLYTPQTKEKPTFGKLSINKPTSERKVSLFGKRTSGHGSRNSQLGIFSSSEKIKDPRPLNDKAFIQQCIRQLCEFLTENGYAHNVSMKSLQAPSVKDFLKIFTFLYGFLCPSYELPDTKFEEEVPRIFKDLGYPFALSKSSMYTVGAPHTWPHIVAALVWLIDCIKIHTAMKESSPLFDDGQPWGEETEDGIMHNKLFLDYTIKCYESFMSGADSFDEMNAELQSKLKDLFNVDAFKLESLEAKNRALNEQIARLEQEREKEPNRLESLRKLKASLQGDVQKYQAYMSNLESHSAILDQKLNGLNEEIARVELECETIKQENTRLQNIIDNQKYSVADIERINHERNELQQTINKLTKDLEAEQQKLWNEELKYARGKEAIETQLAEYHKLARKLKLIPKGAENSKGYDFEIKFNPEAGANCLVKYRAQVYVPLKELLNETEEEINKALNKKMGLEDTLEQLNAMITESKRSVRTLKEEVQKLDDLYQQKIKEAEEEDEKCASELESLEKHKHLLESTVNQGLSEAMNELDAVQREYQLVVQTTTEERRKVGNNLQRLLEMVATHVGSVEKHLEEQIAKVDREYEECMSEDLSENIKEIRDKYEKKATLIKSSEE
In words: Inhibition of Hec1/Nek2 interaction in human MDA-MB-468 cells assessed as induction of Nek2 degradation at 100 nM by western blot analysis. Type of data set: cell-based. In a few lines:
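MDA-MB-468 cells treated with compound at 100 nM, with or without MG132 at 500 nM. Lysates made in SDS sample buffer, run on SDS-PAGE and blotted to PVDF. Primary antibodies applied in 3% BSA-TBST, with HRP secondaries and enhanced chemiluminescence detection for Hec1 and Nek2.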

The target of data set [17] is T1, Kinetochore protein NDC80 homolog (Homo sapiens). In words: Inhibition of Hec1/Nek2 interaction in human K562 cells assessed as reduction in coimmunoprecipitated Hec1 level at 100 nM after 16 hrs by co-immunoprecipitation assay. Type of data set: cell-based.
The target in data set [18] is Phosphatidylinositol 4,5-bisphosphate 3-kinase catalytic subunit alpha isoform (Homo sapiens, UniProt P42336). In words: Inhibition of PI3K alpha (unknown origin) assessed as [33P] incorporation in substrate by TopCount microplate scintillation counting analysis.
Chain of Phosphatidylinositol 4,5-bisphosphate 3-kinase catalytic subunit alpha isoform (P42336 whole entry, canonical isoform): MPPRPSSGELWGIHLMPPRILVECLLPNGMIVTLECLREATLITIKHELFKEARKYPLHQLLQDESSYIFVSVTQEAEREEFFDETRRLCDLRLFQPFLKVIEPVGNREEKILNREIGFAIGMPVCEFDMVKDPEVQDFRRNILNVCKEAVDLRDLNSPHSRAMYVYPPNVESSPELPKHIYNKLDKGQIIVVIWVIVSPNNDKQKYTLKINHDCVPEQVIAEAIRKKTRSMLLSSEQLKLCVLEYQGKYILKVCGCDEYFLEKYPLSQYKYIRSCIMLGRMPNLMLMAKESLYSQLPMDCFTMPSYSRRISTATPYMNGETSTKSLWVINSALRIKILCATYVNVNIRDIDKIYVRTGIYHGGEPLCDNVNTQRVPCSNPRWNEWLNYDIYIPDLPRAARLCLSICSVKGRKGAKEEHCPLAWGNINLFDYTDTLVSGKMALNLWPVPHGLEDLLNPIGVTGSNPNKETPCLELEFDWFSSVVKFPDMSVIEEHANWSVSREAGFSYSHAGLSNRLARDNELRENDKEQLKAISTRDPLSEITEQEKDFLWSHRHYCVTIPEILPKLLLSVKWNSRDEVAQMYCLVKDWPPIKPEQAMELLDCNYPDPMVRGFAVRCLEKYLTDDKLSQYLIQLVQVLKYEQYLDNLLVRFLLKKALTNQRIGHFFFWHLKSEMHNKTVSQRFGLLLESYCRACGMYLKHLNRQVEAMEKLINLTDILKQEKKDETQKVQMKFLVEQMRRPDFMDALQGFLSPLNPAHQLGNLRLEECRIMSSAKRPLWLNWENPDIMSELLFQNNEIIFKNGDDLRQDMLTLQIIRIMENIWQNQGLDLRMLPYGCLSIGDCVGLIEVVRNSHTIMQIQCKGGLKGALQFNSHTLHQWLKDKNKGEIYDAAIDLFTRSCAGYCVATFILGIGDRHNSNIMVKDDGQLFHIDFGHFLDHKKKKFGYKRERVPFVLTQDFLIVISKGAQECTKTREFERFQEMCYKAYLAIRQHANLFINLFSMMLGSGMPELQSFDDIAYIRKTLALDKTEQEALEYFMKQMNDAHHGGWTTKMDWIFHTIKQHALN
Data set [19] can be described thus: Growth inhibition of HUVEC. The conditions noted are these: human. Format: cell-based.
For data set [20], the system named is MDA-MB-231. In words: Growth inhibition of human MDA-MB-231 cells. Type of data set: functional.
Data set [21] deals with Serine/threonine-protein kinase mTOR (Homo sapiens, UniProt P42345). In words: Inhibition of mTOR (unknown origin) assessed as [33P] incorporation in substrate by TopCount microplate scintillation counting analysis.

Molecules are shown by their SMILES. Active and inactive are the calls of the source. No cut-off for these calls is given here. Where only a bound is given, the exact number is not on record here.

Chain of Platelet-derived growth factor receptor beta (P09619 whole entry): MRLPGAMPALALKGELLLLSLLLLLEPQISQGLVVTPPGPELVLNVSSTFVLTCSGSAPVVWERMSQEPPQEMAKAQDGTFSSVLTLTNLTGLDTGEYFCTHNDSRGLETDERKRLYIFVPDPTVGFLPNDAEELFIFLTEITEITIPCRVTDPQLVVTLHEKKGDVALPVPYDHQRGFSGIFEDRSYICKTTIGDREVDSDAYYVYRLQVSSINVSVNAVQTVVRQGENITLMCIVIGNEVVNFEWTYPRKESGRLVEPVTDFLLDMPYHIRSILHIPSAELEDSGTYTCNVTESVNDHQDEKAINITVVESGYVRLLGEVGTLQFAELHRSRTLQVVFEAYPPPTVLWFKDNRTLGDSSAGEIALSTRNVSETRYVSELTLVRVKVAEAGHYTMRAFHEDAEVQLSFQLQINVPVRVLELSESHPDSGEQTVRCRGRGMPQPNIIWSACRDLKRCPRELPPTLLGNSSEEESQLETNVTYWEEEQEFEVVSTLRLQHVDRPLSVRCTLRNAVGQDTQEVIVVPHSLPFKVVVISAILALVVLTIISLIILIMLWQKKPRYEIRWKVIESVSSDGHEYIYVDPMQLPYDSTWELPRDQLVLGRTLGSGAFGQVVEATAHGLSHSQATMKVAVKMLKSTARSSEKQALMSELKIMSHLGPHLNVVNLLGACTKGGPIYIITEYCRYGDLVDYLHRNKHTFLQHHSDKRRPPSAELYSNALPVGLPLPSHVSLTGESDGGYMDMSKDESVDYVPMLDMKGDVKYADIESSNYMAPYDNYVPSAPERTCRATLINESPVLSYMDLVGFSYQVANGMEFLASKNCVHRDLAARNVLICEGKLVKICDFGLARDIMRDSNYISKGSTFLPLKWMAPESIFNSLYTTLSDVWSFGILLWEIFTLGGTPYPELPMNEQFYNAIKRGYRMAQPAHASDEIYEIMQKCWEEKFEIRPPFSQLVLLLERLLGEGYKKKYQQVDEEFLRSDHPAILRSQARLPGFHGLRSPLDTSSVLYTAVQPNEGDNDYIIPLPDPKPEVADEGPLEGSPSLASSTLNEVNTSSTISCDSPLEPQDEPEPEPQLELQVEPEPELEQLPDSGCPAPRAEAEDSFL
Chain of Serine/threonine-protein kinase Chk2 (O96017 whole entry): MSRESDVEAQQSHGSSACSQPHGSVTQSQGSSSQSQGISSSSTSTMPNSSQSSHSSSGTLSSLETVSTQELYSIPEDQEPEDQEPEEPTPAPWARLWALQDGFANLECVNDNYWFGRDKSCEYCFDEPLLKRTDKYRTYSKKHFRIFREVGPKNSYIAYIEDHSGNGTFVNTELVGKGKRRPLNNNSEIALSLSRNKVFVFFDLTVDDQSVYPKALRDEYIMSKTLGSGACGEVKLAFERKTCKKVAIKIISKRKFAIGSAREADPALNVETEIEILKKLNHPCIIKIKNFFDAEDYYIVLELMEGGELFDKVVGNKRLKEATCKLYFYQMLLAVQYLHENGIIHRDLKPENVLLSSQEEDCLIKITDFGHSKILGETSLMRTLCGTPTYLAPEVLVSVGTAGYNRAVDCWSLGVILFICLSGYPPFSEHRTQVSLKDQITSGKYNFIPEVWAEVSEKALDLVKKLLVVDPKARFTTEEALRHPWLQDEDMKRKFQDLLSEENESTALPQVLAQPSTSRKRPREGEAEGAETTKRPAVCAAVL
Chain of Mast/stem cell growth factor receptor Kit (P10721 whole entry): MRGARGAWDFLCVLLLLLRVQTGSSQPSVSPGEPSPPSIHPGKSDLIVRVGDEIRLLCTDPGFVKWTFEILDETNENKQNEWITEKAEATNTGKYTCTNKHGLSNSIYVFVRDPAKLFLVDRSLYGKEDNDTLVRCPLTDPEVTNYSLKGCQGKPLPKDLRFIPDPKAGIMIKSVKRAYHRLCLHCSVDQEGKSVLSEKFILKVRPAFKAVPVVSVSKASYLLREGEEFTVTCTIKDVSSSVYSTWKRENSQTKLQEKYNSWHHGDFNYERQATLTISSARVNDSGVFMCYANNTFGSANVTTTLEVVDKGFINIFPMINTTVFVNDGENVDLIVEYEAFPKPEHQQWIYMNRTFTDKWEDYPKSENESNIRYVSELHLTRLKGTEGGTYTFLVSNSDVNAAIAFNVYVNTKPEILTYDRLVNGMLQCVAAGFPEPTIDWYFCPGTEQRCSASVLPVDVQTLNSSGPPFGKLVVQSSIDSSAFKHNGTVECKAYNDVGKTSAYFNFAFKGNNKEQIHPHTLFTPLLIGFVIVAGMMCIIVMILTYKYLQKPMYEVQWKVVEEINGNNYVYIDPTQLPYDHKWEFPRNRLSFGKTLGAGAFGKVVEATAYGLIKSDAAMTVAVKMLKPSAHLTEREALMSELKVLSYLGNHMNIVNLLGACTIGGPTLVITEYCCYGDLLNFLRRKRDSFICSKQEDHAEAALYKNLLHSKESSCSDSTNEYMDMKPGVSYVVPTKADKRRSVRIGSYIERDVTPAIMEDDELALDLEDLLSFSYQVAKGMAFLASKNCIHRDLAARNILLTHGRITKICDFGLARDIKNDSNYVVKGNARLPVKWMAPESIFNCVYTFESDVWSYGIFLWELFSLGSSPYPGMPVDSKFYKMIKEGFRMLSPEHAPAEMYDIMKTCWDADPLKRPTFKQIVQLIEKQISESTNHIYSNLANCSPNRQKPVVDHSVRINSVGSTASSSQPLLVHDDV

Consider `COc1ccc(Oc2cc(C)c(-c3csc(NC(=O)c4ccnc(F)c4)n3)c(C)c2)cc1`, for which the AUC in data set [1] came to 64.9 µM·h. For the same compound, the IC50 in data set [2], in data set [6], in [11], in [12], in [13] and in data set [18] was greater than 10 µM in each case. Further, the IC50 in data set [21] is greater than 10 µM. Moreover, the inhibition result in data set [3] and in data set [17] was “Active” in each case. Also, the clearance in data set [4] came to 1.22 mL/min/kg. Besides, in data set [5], the Vd is 0.948 L/kg. In addition, the GI50 in data set [7] was 0.0296 µM; in [19], greater than 9 µM; in [20], 0.0398 µM. Also, the figures for the Activity in [8] and in [10] were 16.9% and less than 5%, respectively. The bioavailability is 22.7% in [9] and 4.6% in [14]. Also, in data set [15], the T/C worked out at 57%. Also, in [16], the outcome was Active.
